# Reference: ChEMBL document CHEMBL3286351, “Antibacterial evaluation of structurally amphipathic, membrane active small cationic peptidomimetics: synthesized by incorporating 3-amino benzoic acid as peptidomimetic element” (Eur J Med Chem, 2014)
# Calls of active or inactive are those of the source. The calls are words filed in the database; no cut-off is given here. Where a SMILES comes first, the peptide text is derived from it. [ ]: non-standard residue; d: D form. 3Abz = Nc1cccc(C(=O)O)c1; Orn = NCCC[CH](N)C(=O)O
# What was measured:
# Staphylococcus aureus [1] = assay: Antibacterial activity against methicillin-resistant Staphylococcus aureus ATCC BAA-1720 assessed as growth inhibition after 18 hrs by CLSI microdilution broth assay; format: functional; details: ATCC BAA-1720, 18 h
# Outline: (§1)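 Modified CLSI broth microdilution in Mueller-Hinton broth. Wells held 90 µL of about 2 × 10^5 CFU/mL inoculum plus 10 µL of serially diluted peptidomimetic, range 0.7-100 µg/mL. Plates were incubated overnight with agitation at 37 °C and absorbance read at 600 nm after 18 h. Controls: inoculum without compound, and uninoculated broth. Run in triplicate.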
# [2] = Stability in human plasma assessed as compound degradation after 30 mins by RP-HPLC analysis; format: ADME, cell-free; details: read-out: Drug degradation
# Outline: (§2)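 Compound (1 mg/mL stock in water; 50 µL) added to 1 mL fresh heparinized human plasma and held at 37 °C. Samples taken at 30 min, 1, 2, 6, 12 and 24 h. Proteins precipitated with 95% ethanol, cooled at 4 °C for 15 min and centrifuged at 18,000 g. Supernatant analyzed by RP-HPLC with UV detection at 280 nm.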
# Plasma [3] = assay: Stability in human plasma assessed as compound degradation after 12 hrs by RP-HPLC analysis; format: ADME, cell-free; outline: as §2
# [4] = tested on: Staphylococcus epidermidis; assay: Antibacterial activity against methicillin-resistant Staphylococcus epidermidis ATCC 51625 assessed as growth inhibition after 18 hrs by CLSI microdilution broth assay; format: functional; details: ATCC 51625, 18 h; outline: as §1
# Staphylococcus aureus [5] = assay: Antibacterial activity against Staphylococcus aureus MTCC 3160 assessed as growth inhibition after 18 hrs by CLSI microdilution broth assay; format: functional; details: MTCC 3160, 18 h
# Pseudomonas aeruginosa = assay: Antibacterial activity against Pseudomonas aeruginosa MTCC 2295 assessed as growth inhibition after 18 hrs by CLSI microdilution broth assay; format: functional; details: MTCC 2295, 18 h
# HaCaT [6] = assay: Cytotoxicity against human HaCaT cells at 100 to 500 ug/ml after 24 hrs by LDH release assay; format: cell-based
# Outline: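 HaCaT cells (DMEM with 10% FBS, 37 °C, 5% CO2) seeded for 24 h, then treated with varying concentrations for 24 h. LDH measured at 490 nm in both supernatant and trypsinized cell lysate with a non-radioactive kit. % release = supernatant/(supernatant + lysate) × 100. Two independent experiments in triplicate.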
# [7] = Retention time of the compound by HPLC analysis; format: physicochemical
# Outline: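 Analytical RP-HPLC on a C18 column (5 µm, 4.6 × 250 mm) at room temperature. Run a linear gradient of 0.5-60% acetonitrile containing 0.05% TFA against water containing 0.05% TFA at 0.5 mL/min.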
# [8] = (§3) Stability in human plasma assessed as compound degradation after 24 hrs by RP-HPLC analysis; format: ADME, cell-free; details: read-out: Drug degradation; outline: as §2
# HaCaT [9] = assay: Cytotoxicity against human HaCaT cells assessed as decrease in cell viability after 24 hrs by MTT assay; format: cell-based
# Outline: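 HaCaT keratinocytes grown as a monolayer in DMEM with 10% FBS and penicillin/streptomycin, 37 °C, 5% CO2. Seeded 24 h, then exposed to compound for 24 h. MTT (5 mg/mL stock in PBS) added for 4 h; formazan dissolved in isopropanol and read at 570 nm. Growth inhibition calculated relative to medium-only controls. Two independent experiments in triplicate.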
# trypsin = assay: (§4) Proteolytic stability assessed as trypsin (unknown origin)-mediated compound degradation by measuring compound remaining after 4 days by RP-HPLC analysis; format: ADME; details: human, trypsin; read-out: Stability
# Outline: (§5)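 Compound at 1 mg/mL in 0.1 M NH4HCO3 (pH 8.2) combined with trypsin or α-chymotrypsin solution (1 mg enzyme per 50 mL of the same buffer) at 37 °C. Aliquots taken over time and quenched with 10% formic acid. Remaining compound quantified by C18 RP-HPLC. An enzyme-free control was run for each test.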
# [10] = Selectivity ratio of HC50 for hemolysis in human RBC to MIC for Staphylococcus aureus
# alpha chymotrypsin = assay: Proteolytic stability assessed as alpha chymotrypsin (unknown origin)-mediated compound degradation by measuring compound remaining after 4 days by RP-HPLC analysis; format: ADME; details: human, read-out: Stability; outline: as §5
# Bacillus subtilis = assay: Antibacterial activity against Bacillus subtilis MTCC 2763 assessed as growth inhibition after 18 hrs by CLSI microdilution broth assay; format: functional; details: MTCC 2763, 18 h
# Escherichia coli [11] = assay: Antibacterial activity against Escherichia coli MTCC 723 assessed as growth inhibition after 18 hrs by CLSI microdilution broth assay; format: functional; details: MTCC 723, 18 h
# [12] = Induction of hemolysis in human RBC assessed as hemoglobin release after 1 hr by microtiter plate reader analysis; format: cell-based, Erythrocyte; details: for HC10: erythrocyte, 1 h; for HC50 at 1 h: red blood cells
# Outline: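 Freshly isolated human RBCs washed three times in PBS (35 mM phosphate, 150 mM NaCl, pH 7.2) and used as a 4% (v/v) suspension. Mixed 1:1 with twofold serial dilutions of compound, incubated 1 h at 37 °C without agitation, then centrifuged. Supernatant A540 read. PBS defined 0% and 1% Triton X-100 defined 100% lysis; HC50 and HC10 derived.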
# Lipid bilayer [13] = assay: Membrane permeabilization in bacterial membrane model consisting large unilamellar vesicle of dipalmitoylphosphatidylcholine:dipalmitoylphosphatidylglycerol at ratio of 7:3 assessed as calcein release at 5 ug/ml after 50 mins by fluorescence assay; format: cell membranes
# Outline: (§6)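 LUVs of DPPC:DPPG 7:3 (w/w) loaded with 70 mM calcein (150 mM NaCl, 0.1 mM EDTA, pH 7.4). Made by freeze-thaw and extrusion through 100 nm filters; free dye removed on Sephadex G-50; diameter 110-130 nm. Diluted to 40 µM lipid and exposed to 5-15 µg/mL compound. Fluorescence read at ex 490/em 520 nm each minute for 20 min, then every 10 min. Triton X-100 defined 100% release.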
# [14] = Proteolytic stability assessed as trypsin (unknown origin)-mediated compound degradation after 36 hrs by RP-HPLC analysis; format: ADME; details: human; outline: as §5
# Staphylococcus aureus [15] = assay: Antibacterial activity against methicillin-resistant Staphylococcus aureus ATCC BAA-1720 assessed as growth inhibition treated for 16 days by two-fold dilution assay; format: functional, organism-based
# Outline: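 Serial-passage resistance study. Start from the initial MIC by broth microdilution, then expose cells to doubling dilutions in triplicate wells. After each 18 h incubation, pool the wells with the highest concentration still showing visible growth and re-inoculate at about 2 × 10^6 CFU/mL.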
# Escherichia coli [16] = assay: Induction of membrane damage in Escherichia coli at 4 times MIC after 2 hrs by DAPI/propidium iodide staining based fluorescence microscopy; format: functional, organism-based
# Outline: (§7)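 Stained with PI (5 µg/mL) for 15 min in the dark at 0 °C, washed, then DAPI (10 µg/mL) for 15 min in the dark at 0 °C. Untreated cells processed identically as controls. Imaged by fluorescence microscopy with a 60× oil objective.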
# Staphylococcus aureus [17] = assay: Induction of membrane damage in Staphylococcus aureus at 4 times MIC after 2 hrs by DAPI/propidium iodide staining based fluorescence microscopy; format: functional, organism-based; outline: as §7
# Plasma [18] = assay: Stability in human plasma assessed as compound degradation after 1 hr by RP-HPLC analysis; format: ADME, cell-free; outline: as §2
# [19] = Stability in human plasma assessed as compound degradation after 2 hrs by RP-HPLC analysis; format: ADME, cell-free; details: read-out: Drug degradation; outline: as §2
# Staphylococcus aureus [20] = assay: Bactericidal activity against Staphylococcus aureus MTCC 3160 assessed as number of bacteria at 4 times MIC measured within 30 mins by time kill assay (reference value: 10^6 CFU/ml); format: functional
# Outline: (§8)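 Time-kill assay. […] Aliquots taken at fixed intervals were serially diluted and plated on Mueller-Hinton agar. CFU were counted after 24 h at 37 °C. Two independent experiments, each in triplicate.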
# [21] = Proteolytic stability assessed as alpha chymotrypsin (unknown origin)-mediated compound degradation after 24 hrs by RP-HPLC analysis; format: ADME; details: human; outline: as §5
# Staphylococcus aureus [22] = assay: Antibacterial activity against Staphylococcus aureus MTCC 3160 assessed as growth inhibition treated for 16 days by two-fold dilution assay; format: functional, organism-based
# Plasma [23] = assay: as §3; format: ADME, cell-free; details: 24 h; outline: as §2
# Escherichia coli [24] = assay: Bactericidal activity against Escherichia coli MTCC 723 assessed as number of bacteria at 4 times MIC measured within 30 mins by time kill assay (reference value: 10^6 CFU/ml); format: functional; outline: as §8
# Lipid bilayer [25] = assay: Membrane permeabilization in bacterial membrane model consisting large unilamellar vesicle of dipalmitoylphosphatidylcholine:dipalmitoylphosphatidylglycerol at ratio of 7:3 assessed as calcein release after 5 mins by fluorescence assay; format: cell membranes; outline: as §6
# Lipid bilayer [26] = assay: Membrane permeabilization in bacterial membrane model consisting large unilamellar vesicle of dipalmitoylphosphatidylcholine:dipalmitoylphosphatidylglycerol at ratio of 7:3 assessed as calcein release at 15 ug/ml after 20 mins by fluorescence assay; format: cell membranes; outline: as §6
# [27] = Membrane permeabilization in mammalian membrane model consisting large unilamellar vesicle of dipalmitoylphosphatidylcholine:cholesterol at ratio of 10:1 assessed as calcein release at 15 ug/ml after 5 mins by fluorescence assay; format: cell membranes
# Outline: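 LUVs of DPPC/cholesterol 10:1 (w/w) loaded with calcein, extruded through 100 nm filters, and cleared of free dye on Sephadex G-50. Diluted to 40 µM lipid in calcein-free buffer (150 mM NaCl, 0.1 mM EDTA). Calcein release read at ex 490/em 520 nm, normalized to Triton X-100 lysis.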
# Lipid bilayer [28] = assay: Membrane permeabilization in bacterial membrane model consisting large unilamellar vesicle of dipalmitoylphosphatidylcholine:dipalmitoylphosphatidylglycerol at ratio of 7:3 assessed as calcein release at 5 ug/ml after 90 mins by fluorescence assay; format: cell membranes; outline: as §6
# [29] = as §4; format: ADME; details: human, 96 h; outline: as §5
# Lipid bilayer [30] = assay: Membrane permeabilization in bacterial membrane model consisting large unilamellar vesicle of dipalmitoylphosphatidylcholine:dipalmitoylphosphatidylglycerol at ratio of 7:3 assessed as calcein release at 15 ug/ml after 90 mins by fluorescence assay; format: cell membranes; outline: as §6
Compound,MIC (Staphylococcus aureus [1]) [mg/L],MIC [4] [mg/L],MIC (Staphylococcus aureus [5]) [mg/L],MIC (Pseudomonas aeruginosa) [mg/L],Activity (HaCaT [6]),Retention_time [7] [min],Activity (HaCaT [9]),remaining at 96 h (trypsin) [%],Selectivity ratio [10],remaining at 96 h (alpha chymotrypsin) [%],MIC (Bacillus subtilis) [mg/L],MIC (Escherichia coli [11]) [mg/L],HC10 [12] [µg/mL],HC50 at 1 h [12] [µg/mL],inhibition (Staphylococcus aureus [15]),Activity (Escherichia coli [16]),Activity (Staphylococcus aureus [17]),CFU/ml (Staphylococcus aureus [20]),Stability [21],inhibition (Staphylococcus aureus [22]),other results
N=C(N)NCCCC(NC(=O)C(Cc1c[nH]c2ccccc12)NC(=O)C(Cc1c[nH]c2ccccc12)NC(=O)C(CCCNC(=N)N)NC(=O)C(N)Cc1c[nH]c2ccccc12)C(N)=O (configuration not stated) (H-WRWWR-NH2; configuration not given here),17.5,20,15,70,Toxic,30.604,Dose-dependent effect,21,13.3,44,50,40,60,200,–,–,–,–,–,–,metabolised at 0.5 h [2]: 5.31%; Stability (Plasma [3]): Stable; metabolised at 24 h [8]: 18%
N=C(N)NCCCC(NC(=O)C(Cc1c[nH]c2ccccc12)NC(=O)c1cccc(NC(=O)C(Cc2c[nH]c3ccccc23)NC(=O)C(CCCNC(=N)N)NC(=O)C(N)Cc2c[nH]c3ccccc23)c1)C(N)=O (configuration not stated) (H-WRW[3Abz]WR-NH2; configuration not given here),5.5,5,5,12.5,Toxic,27.34,Dose-dependent effect,65,62,70,20,7.5,80,310,Active,Active,Active,1000,Stable,Active,Activity (Lipid bilayer [13]): 19%; Stability [14]: Stable; Stability (Plasma [18]): Stable; metabolised at 2 h [19]: 6.58%; Stability (Plasma [23]): Stable; CFU/ml (Escherichia coli [24]): 1000; Activity (Lipid bilayer [25]): Dose-dependent effect; Activity (Lipid bilayer [26]): 47%; Activity [27]: inactive
NCCCC(NC(=O)C(Cc1c[nH]c2ccccc12)NC(=O)c1cccc(NC(=O)C(Cc2c[nH]c3ccccc23)NC(=O)C(CCCN)NC(=O)C(N)Cc2c[nH]c3ccccc23)c1)C(N)=O (configuration not stated) (H-W[Orn]W[3Abz]W[Orn]-NH2; configuration not given here),5,6.25,6.25,15.5,Toxic,25.378,Dose-dependent effect,–,62.4,70,25,20,100,390,Active,Active,Active,1000,Stable,Active,Activity (Lipid bilayer [28]): 23%; Stability (Plasma [23]): Stable; Stability [29]: Stable; CFU/ml (Escherichia coli [24]): 1000; Activity (Lipid bilayer [25]): Dose-dependent effect; Activity (Lipid bilayer [30]): 48%; Activity [27]: inactive
